Measurements reported in ChEMBL document CHEMBL4371052, “Diarylcarbonates are a new class of deubiquitinating enzyme inhibitor” (Bioorg Med Chem Lett, 2019).
Activity calls are given as the source filed them. The rule behind the calls is not given here.

How the values were obtained:
[1] = target: T1, Ubiquitin carboxyl-terminal hydrolase 19 (Homo sapiens) (UniProt O94966); assay: Inhibition of USP19 in HEK293T cell lysates assessed as enzyme recovery at 250 uM using HA-tagged vinyl-sulfone as substrate […] followed by 10-fold dilution and subsequent substrate addition measured up to 2 hrs by Western blot analysis; assay type: subcellular; settings: Lysate
T1 sequence (whole entry): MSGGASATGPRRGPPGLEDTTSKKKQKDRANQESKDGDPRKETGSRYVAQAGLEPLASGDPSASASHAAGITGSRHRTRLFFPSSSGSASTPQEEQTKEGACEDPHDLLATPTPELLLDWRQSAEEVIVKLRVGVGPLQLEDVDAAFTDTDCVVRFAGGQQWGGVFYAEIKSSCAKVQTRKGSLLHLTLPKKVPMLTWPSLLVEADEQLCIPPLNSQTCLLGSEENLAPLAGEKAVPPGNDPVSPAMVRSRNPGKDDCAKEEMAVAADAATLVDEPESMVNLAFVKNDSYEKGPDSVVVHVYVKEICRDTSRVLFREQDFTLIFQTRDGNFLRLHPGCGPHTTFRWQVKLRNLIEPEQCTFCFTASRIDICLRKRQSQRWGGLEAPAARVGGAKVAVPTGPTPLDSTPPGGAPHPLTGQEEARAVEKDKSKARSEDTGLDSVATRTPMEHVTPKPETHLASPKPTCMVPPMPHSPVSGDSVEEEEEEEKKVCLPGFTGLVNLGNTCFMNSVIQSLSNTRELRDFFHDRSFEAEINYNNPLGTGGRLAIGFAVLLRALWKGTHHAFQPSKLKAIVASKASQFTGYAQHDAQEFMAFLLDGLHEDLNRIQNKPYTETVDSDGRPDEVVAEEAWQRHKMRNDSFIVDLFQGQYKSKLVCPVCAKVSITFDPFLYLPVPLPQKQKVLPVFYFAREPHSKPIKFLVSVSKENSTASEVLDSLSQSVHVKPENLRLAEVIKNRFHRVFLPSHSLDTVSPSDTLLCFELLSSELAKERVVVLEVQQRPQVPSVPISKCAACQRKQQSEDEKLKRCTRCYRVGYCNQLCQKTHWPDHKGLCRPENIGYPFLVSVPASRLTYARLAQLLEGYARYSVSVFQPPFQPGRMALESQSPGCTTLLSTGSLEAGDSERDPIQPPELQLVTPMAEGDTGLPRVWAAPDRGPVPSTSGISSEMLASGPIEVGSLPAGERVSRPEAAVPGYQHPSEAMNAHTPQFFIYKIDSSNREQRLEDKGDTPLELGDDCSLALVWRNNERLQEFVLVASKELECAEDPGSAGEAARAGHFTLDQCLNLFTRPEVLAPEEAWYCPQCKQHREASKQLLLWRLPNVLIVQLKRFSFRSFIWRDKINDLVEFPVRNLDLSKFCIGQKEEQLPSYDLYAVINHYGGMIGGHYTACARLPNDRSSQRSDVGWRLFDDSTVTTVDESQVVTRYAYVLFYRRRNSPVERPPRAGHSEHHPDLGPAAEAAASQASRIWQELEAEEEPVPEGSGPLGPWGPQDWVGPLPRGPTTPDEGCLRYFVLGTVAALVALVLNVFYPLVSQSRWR

[2] = target: Ubiquitin carboxyl-terminal hydrolase 7 (Homo sapiens) (UniProt Q93009); assay: Inhibition of USP7 in HEK293T cell lysates assessed as enzyme recovery at 250 uM using HA-tagged vinyl-sulfone as substrate […] followed by 10-fold dilution and subsequent substrate addition measured up to 2 hrs by Western blot analysis; assay type: subcellular; settings: Lysate
Sequence of Ubiquitin carboxyl-terminal hydrolase 7 (Homo sapiens) (Q93009 whole entry, looked up): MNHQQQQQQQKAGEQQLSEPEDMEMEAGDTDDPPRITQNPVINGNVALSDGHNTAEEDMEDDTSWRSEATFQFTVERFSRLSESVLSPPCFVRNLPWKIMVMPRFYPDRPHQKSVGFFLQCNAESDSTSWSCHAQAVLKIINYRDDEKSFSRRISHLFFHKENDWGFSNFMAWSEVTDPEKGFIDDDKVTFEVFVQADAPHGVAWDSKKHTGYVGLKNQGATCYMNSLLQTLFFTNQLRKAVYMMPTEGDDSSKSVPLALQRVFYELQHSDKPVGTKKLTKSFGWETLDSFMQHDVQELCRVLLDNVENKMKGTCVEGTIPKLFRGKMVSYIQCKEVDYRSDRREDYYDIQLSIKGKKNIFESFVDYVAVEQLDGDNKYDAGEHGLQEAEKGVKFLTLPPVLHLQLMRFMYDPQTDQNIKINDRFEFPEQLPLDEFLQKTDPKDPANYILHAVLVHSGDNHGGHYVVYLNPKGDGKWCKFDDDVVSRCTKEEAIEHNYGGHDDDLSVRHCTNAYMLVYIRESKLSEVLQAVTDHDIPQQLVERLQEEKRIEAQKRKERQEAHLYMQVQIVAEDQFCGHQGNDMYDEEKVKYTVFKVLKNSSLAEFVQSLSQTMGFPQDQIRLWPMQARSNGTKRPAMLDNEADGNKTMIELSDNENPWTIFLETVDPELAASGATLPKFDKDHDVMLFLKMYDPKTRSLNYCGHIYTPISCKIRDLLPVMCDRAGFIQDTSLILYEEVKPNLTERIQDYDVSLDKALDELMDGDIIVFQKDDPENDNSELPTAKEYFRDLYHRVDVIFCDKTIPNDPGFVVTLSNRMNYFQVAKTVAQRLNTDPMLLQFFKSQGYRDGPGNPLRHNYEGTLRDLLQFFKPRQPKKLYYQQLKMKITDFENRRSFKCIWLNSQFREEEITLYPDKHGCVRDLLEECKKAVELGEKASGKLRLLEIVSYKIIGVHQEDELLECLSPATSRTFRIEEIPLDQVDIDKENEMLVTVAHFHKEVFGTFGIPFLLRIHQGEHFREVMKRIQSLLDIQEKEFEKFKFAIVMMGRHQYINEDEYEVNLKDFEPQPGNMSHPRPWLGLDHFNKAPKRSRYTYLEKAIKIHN

[3] = target: T2, Ubiquitin carboxyl-terminal hydrolase 8 (Homo sapiens) (UniProt P40818); assay: Inhibition of USP8 in HEK293T cell lysates assessed as enzyme recovery at 250 uM using HA-tagged vinyl-sulfone as substrate preincubated for 40 mins followed by 10-fold dilution and subsequent substrate addition measured up to 2 hrs by Western blot analysis; assay type: subcellular; settings: Lysate
T2 sequence (whole entry): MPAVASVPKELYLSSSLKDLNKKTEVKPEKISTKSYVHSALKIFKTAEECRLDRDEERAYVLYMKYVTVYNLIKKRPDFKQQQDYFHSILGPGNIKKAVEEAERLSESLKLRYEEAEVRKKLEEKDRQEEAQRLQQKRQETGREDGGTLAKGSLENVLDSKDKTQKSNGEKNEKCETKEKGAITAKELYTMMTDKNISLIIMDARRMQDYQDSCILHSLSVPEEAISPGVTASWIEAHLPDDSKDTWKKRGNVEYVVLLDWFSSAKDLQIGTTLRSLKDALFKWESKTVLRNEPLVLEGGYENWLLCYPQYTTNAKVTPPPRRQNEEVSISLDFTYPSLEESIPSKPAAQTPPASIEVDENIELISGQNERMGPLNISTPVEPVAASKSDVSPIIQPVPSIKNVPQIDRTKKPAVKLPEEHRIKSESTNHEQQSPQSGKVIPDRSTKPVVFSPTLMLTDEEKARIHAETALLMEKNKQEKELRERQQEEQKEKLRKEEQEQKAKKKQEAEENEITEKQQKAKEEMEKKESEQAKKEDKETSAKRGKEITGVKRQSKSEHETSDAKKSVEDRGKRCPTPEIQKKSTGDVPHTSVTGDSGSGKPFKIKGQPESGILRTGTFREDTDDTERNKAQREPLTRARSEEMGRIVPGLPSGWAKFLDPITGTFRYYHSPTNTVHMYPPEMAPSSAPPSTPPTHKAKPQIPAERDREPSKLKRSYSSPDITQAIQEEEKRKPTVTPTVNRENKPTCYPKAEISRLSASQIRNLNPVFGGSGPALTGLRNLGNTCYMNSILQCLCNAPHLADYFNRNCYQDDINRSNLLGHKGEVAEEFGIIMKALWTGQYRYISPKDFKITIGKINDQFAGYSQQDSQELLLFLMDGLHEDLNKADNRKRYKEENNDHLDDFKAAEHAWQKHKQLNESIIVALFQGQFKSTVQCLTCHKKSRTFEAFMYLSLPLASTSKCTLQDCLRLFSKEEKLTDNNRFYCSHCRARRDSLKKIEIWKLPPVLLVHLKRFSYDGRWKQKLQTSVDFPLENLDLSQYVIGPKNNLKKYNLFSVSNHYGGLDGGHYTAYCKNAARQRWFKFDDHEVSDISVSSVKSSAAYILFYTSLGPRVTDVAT

[4] = target: Ubiquitin carboxyl-terminal hydrolase 9X (Homo sapiens) (UniProt Q93008); assay: Inhibition of USP9x in human K562 cells assessed as decrease in Bcr-Abl expression at 50 uM measured after 4 hrs in presence of proteasome inhibitor bortezomib by Western blot analysis; assay type: cell-based
Sequence of Ubiquitin carboxyl-terminal hydrolase 9X (Homo sapiens) (Q93008 whole entry): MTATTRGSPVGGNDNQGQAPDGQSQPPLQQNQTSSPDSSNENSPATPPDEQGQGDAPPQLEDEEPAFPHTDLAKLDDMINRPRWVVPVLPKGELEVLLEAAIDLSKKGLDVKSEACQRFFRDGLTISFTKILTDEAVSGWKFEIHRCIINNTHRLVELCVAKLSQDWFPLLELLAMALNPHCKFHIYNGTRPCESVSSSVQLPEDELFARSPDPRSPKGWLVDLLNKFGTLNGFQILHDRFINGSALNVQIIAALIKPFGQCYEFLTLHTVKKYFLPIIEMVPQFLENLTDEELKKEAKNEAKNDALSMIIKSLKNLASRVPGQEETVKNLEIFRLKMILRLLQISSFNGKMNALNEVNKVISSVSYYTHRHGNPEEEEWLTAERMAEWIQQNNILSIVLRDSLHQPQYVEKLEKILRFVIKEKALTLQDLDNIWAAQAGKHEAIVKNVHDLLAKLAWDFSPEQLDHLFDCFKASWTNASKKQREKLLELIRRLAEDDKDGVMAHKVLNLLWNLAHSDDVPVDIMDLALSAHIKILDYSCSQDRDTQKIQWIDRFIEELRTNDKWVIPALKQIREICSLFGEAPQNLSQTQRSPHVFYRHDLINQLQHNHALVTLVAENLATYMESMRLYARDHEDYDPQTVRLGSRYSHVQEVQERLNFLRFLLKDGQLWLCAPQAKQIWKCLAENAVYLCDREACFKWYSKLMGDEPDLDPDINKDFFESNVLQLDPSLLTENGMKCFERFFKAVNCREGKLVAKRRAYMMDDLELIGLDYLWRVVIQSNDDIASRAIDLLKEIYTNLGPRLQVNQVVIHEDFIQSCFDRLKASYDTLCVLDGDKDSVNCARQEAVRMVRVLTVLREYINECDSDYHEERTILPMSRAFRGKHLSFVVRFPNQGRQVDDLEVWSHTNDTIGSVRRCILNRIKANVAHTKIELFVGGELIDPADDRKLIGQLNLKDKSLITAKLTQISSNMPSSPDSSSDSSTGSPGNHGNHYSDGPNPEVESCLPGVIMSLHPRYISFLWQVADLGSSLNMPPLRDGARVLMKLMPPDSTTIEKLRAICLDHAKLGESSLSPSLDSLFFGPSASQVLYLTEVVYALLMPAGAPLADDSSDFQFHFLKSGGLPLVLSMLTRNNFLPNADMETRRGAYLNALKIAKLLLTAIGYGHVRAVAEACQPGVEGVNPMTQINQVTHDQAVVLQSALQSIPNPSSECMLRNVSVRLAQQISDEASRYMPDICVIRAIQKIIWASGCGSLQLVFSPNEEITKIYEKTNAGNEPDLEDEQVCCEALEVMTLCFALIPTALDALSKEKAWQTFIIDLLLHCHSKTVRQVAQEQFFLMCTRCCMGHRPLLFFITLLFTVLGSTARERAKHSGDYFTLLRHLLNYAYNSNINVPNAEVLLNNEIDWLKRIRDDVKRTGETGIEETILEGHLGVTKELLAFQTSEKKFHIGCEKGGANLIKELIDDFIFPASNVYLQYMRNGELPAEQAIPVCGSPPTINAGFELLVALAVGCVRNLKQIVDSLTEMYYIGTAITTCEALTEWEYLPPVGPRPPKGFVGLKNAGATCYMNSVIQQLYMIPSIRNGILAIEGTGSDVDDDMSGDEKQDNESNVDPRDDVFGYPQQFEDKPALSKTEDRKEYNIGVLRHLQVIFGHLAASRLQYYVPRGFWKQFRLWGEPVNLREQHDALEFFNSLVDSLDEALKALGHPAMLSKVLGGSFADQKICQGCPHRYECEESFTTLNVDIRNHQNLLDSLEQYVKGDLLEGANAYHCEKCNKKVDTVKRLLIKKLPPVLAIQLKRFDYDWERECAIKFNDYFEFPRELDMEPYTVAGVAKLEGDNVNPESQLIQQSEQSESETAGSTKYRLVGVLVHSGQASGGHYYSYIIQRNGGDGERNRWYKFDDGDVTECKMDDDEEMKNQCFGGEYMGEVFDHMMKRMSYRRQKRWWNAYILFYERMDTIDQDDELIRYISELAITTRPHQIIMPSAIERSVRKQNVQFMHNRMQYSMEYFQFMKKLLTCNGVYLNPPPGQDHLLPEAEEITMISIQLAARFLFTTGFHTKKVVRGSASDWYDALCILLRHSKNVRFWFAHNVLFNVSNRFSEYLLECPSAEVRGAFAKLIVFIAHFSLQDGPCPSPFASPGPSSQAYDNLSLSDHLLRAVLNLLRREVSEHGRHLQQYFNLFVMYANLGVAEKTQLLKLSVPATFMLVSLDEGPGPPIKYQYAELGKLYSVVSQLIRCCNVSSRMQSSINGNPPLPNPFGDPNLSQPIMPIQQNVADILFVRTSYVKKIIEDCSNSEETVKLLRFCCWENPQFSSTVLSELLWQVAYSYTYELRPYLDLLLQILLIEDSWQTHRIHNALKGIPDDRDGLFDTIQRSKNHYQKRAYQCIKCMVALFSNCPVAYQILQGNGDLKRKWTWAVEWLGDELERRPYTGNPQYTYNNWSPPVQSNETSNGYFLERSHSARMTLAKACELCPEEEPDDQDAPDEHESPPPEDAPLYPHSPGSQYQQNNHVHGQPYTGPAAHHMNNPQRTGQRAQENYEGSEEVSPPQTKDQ
Outline: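 K562 cells treated with 50 μM compound with or without bortezomib (6 μM) for 4 h. Lysates were sonicated in SDS, and Bcr-Abl was measured by anti-Abl immunoblot with quantitation.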

MCF7 = assay: Cytotoxicity against human MCF7 cells assessed as decrease in cell viability treated every 24 hrs measured after 72 hrs by alamar blue assay; assay type: functional, cell-based
Outline: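 MCF7 or B16/F10 cells dosed with compound every 24 h. Viable cells were quantified with Alamar Blue after 72 h.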

Ficin (Ficus carica) = assay: Inhibition of fig ficin at 100 uM using Z-Arg-AMC as substrate preincubated for 30 mins followed by substrate addition by fluorescence assay

For `NCc1ccc(OC(=O)Oc2ccc3ccccc3c2)cc1`, the inhibition [1] was “inactive”, the inhibition [2] was “inactive” and the inhibition [3] was “inactive”. The inhibition [4] was “Active”, the Activity (MCF7) was “Active” and the inhibition (Ficin (Ficus carica)) was “inactive”.
